Measurements: ChEMBL document CHEMBL1126969, “Antipsoriatic anthrones with modulated redox properties. 1. Novel 10-substituted 1,8-dihydroxy-9(10H)-anthracenones as inhibitors of 5-lipoxygenase” (J Med Chem, 1993)

Assays:
[1] = biological target: T1, Arachidonate 5-lipoxygenase (Bos taurus, UniProt Q9BEG3); assay: Inhibitory activity against 5-lipoxygenase (inhibition of 5-HETE and LTB4 biosynthesis) in bovine polymorphonuclear leukocytes (PMNL).; assay type: cell-based
T1 sequence (Q9BEG3 whole entry): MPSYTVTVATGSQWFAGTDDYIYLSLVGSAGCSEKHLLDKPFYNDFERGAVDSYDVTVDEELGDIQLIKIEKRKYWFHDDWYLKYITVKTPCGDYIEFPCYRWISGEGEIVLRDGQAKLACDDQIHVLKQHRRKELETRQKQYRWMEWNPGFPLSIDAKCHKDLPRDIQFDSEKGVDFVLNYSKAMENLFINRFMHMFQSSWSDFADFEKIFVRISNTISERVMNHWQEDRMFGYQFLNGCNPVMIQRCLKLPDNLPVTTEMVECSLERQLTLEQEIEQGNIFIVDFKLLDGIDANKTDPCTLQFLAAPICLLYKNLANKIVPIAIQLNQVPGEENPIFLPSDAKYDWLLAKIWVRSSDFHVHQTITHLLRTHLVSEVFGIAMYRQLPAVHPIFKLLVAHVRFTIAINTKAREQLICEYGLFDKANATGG

[2] = Reducing activity against 2,2-diphenyl-1-picrylhydrazyl; assay type: ADME
[3] = (§1) Deoxyribose-damaging property as a measure of hydroxyl-radical formation (uM of malondialdehyde/mmol of deoxyribose released by 75 uM test compound)
In short: (§2)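 2-Deoxy-D-ribose (2 mM) with FeCl3 (0.1 mM) in 30 mM KH2PO4-KOH buffer pH 7.4, compound at 75 μM final (acetonitrile vehicle, fresh stocks), 2 h at 37 °C. TBA/trichloroacetic acid added, heated 100 °C 15 min, acidified, extracted into butanol, A532 read. Calibrated against malondialdehyde standard; expressed as μmol MDA/mmol deoxyribose.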

[4] = Deoxyribose-damaging property as a measure of hydroxyl-radical formation (uM test compound)
[5] = biological target: T2, Arachidonate 5-lipoxygenase (Bos taurus) (UniProt Q9BEG3); assay: Inhibitory activity against 5-lipoxygenase (inhibition of 5-HETE and LTB4 biosynthesis) in bovine polymorphonuclear leukocytes (PMNL) at 30 uM; assay type: cell-based
T2 sequence (whole entry): T1 sequence (Q9BEG3 whole entry)
In short: (§3)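 Bovine PMNL from EDTA blood, platelets removed, 1×10^7 cells/mL in PBS pH 7.4. Compound (DMSO, 0.4% final) preincubated 15 min at 37 °C, then stimulated with CaCl2 2 mM and A23187 20 μM for 10 min. Stopped with methanol/acetonitrile containing NDGA and PGB2 marker. LTB4 (280 nm) and 5-HETE (232 nm) quantified by RP-HPLC against internal and external standards.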

[6] = Reducing activity against 2,2-diphenyl-1-picrylhydrazyl with an equimolar amount of the test compound; c = Not reactive; assay type: ADME
[7] = biological target: T2, Arachidonate 5-lipoxygenase (Bos taurus); assay: Inhibitory activity against 5-lipoxygenase (inhibition of 5-HETE and LTB4 biosynthesis) in bovine polymorphonuclear leukocytes (PMNL); assay type: cell-based; conditions: concentration not given here; in short: as §3
[8] = as §1; assay type: ADME; in short: as §2

Row | Structure (SMILES) | IC50 [1] [µM] | kDPPH [2] [M⁻¹ s⁻¹] | Deoxyribose degradation (uM of MDA mM-1) [4] | inhibition [5] [%] | other results
1 | O=C1c2c(O)cccc2C(C(=O)/C=C/c2ccc([N+](=O)[O-])cc2)c2cccc(O)c21 | 6 | > 100 | – | – | Deoxyribose degradation (uM of MDA mM-1) [3]: 0.88
2 | O=C1c2c(O)cccc2C(=Cc2ccc([N+](=O)[O-])cc2)c2cccc(O)c21 | 2 | < 1 | < 0.15 | – | –
3 | O=C(O)c1ccc(C=C2c3cccc(O)c3C(=O)c3c(O)cccc32)cc1 | – | < 1 | < 0.15 | < 10 | –
4 | O=C1c2c(O)cccc2C(C(=O)CCCc2ccccc2)c2cccc(O)c21 | 0.3 | 10.1 | < 0.2 | – | –
5 | COc1ccc(C=C2c3cccc(O)c3C(=O)c3c(O)cccc32)cc1 | – | < 1 | < 0.15 | < 10 | –
6 | COc1ccc(CC(=O)C2c3cccc(O)c3C(=O)c3c(O)cccc32)cc1 | 0.5 | 15.1 | < 0.2 | – | –
7 | COc1ccc(CCC(=O)C2c3cccc(O)c3C(=O)c3c(O)cccc32)cc1 | 1 | 7.4 | 1.4 | – | –
8 | O=C1c2c(O)cccc2C(C(=O)Cc2ccc(O)cc2)c2cccc(O)c21 | – | 14.7 | 0.36 | – | –
9 | COc1ccc(CCC(=O)C2c3cccc(O)c3C(=O)c3c(O)cccc32)cc1OC | 17 | 8.7 | < 0.2 | – | –
10 | O=C1c2c(O)cccc2C(C(=O)Cc2ccc([N+](=O)[O-])cc2)c2cccc(O)c21 | – | 63.7 | < 0.2 | – | –
11 | COc1cccc(/C=C/C(=O)C2c3cccc(O)c3C(=O)c3c(O)cccc32)c1 | 3 | > 100 | – | – | –
12 | O=C1c2c(O)cccc2C(C(=O)Cc2ccc(OCc3ccccc3)cc2)c2cccc(O)c21 | 0.6 | 13.3 | < 0.2 | – | –
13 | O=C1c2c(O)cccc2C(=Cc2ccc(O)cc2)c2cccc(O)c21 | 4 | > 100 | < 0.15 | – | –
14 | O=C1c2c(O)cccc2C(=CCc2ccccc2)c2cccc(O)c21 | – | < 1 | < 0.15 | 30 | –
15 | O=C1c2c(O)cccc2C(=Cc2ccc(C(F)(F)F)cc2)c2cccc(O)c21 | – | < 1 | < 0.15 | 33 | –
16 | CC(Cc1ccc(O)c(O)c1)C(C)Cc1ccc(O)c(O)c1 (configuration not stated) [NORDIHYDROGUAIARETIC ACID] | – | > 100 | – | – | Deoxyribose degradation (uM of MDA mM-1) [3]: 0.23
17 | Cc1ccc(C=C2c3cccc(O)c3C(=O)c3c(O)cccc32)cc1 | – | < 1 | < 0.15 | 23 | –
18 | COc1ccc(C=C2c3cccc(O)c3C(=O)c3c(O)cccc32)cc1OC | – | < 1 | < 0.15 | < 10 | –
19 | COc1cc(C=C2c3cccc(O)c3C(=O)c3c(O)cccc32)cc(OC)c1OC | – | < 1 | < 0.15 | 10 | –
20 | O=C1c2c(O)cccc2C(C(=O)/C=C/c2ccccc2)c2cccc(O)c21 | – | > 100 | – | – | Deoxyribose degradation (uM of MDA mM-1) [3]: 1.66
21 | COC(=O)c1ccc(C=C2c3cccc(O)c3C(=O)c3c(O)cccc32)cc1 | – | < 1 | < 0.15 | < 10 | –
22 | O=C1c2c(O)cccc2C(C(=O)Cc2ccccc2)c2cccc(O)c21 | – | 16.4 | < 0.2 | – | –

Row | Structure (SMILES) | IC50 [1] [µM] | kDPPH [2] [M⁻¹ s⁻¹] | Deoxyribose degradation (uM of MDA mM-1) [4] | inhibition [5] [%] | other results
23 | O=C1c2c(O)cccc2C(C(=O)Cc2cc(OCc3ccccc3)c(OCc3ccccc3)c(OCc3ccccc3)c2)c2cccc(O)c21 | – | 15.3 | – | – | Deoxyribose degradation (uM of MDA mM-1) [3]: < 0.2
24 | CCCC(=O)C1c2cccc(O)c2C(=O)c2c(O)cccc21 [BUTANTRONE] | 33 | 7 | 0.24 | – | –
25 | O=C1c2c(O)cccc2C(C(=O)CCc2ccccc2)c2cccc(O)c21 | – | 10.3 | < 0.2 | – | –
26 | O=C1c2c(O)cccc2C(C(=O)Cc2cc(O)c(O)c(O)c2)c2cccc(O)c21 | – | > 100 | – | – | Deoxyribose degradation (uM of MDA mM-1) [3]: 2.99
27 | O=C1c2c(O)cccc2C(C(=O)CCc2ccc(O)cc2)c2cccc(O)c21 | 1 | 7.8 | 2.5 | – | –
28 | O=C1c2c(O)cccc2C(=Cc2ccc(O)c(O)c2)c2cccc(O)c21 | 0.5 | > 100 | – | – | Deoxyribose degradation (uM of MDA mM-1) [3]: 0.44
29 | O=C1c2c(O)cccc2C(=CCCCCc2ccccc2)c2cccc(O)c21 | – | < 1 | < 0.15 | 0 | –
30 | COc1c(OC)c(OC(C)=O)c2cc(Cl)ccc2c1OC(C)=O [LONAPALENE] | – | – | – | – | kDPPH [6]: Not Active; Deoxyribose degradation (uM of MDA mM-1) [3]: < 0.15
31 | O=C1c2c(O)cccc2C(C(=O)CCCCc2ccccc2)c2cccc(O)c21 | 2 | 10.1 | < 0.2 | – | –
32 | O=C1c2c(O)cccc2Cc2cccc(O)c21 [ANTHRALIN] | – | 24.2 | – | – | –
33 | COc1cc(CCC(=O)C2c3cccc(O)c3C(=O)c3c(O)cccc32)cc(OC)c1OC | – | 10.3 | < 0.2 | – | –
34 | O=C1c2c(O)cccc2C(=Cc2ccccc2)c2cccc(O)c21 | – | < 1 | < 0.15 | 34 | –
35 | O=C1c2c(O)cccc2C(C(=O)Cc2ccc(O)c(O)c2)c2cccc(O)c21 | 11 | > 100 | – | – | Deoxyribose degradation (uM of MDA mM-1) [3]: 6.26
36 | O=C1c2c(O)cccc2C(=CCCCc2ccccc2)c2cccc(O)c21 | – | < 1 | < 0.15 | 21 | –
37 | N#Cc1ccc(C=C2c3cccc(O)c3C(=O)c3c(O)cccc32)cc1 | – | < 1 | < 0.15 | 34 | –
38 | COc1ccc(CCC=C2c3cccc(O)c3C(=O)c3c(O)cccc32)cc1 | – | < 1 | < 0.15 | – | inhibition [7]: 24%
39 | CC(=O)Oc1cccc2cc3cccc(OC(C)=O)c3c(OC(C)=O)c12 [TRIACETOXYANTHRENE] | – | – | – | 15 | kDPPH [6]: Not Active; Deoxyribose degradation (uM of MDA mM-1) [3]: < 0.15
40 | O=C1c2c(O)cccc2C(C(=O)CCc2ccc(OCc3ccccc3)cc2)c2cccc(O)c21 | 2 | 8.8 | < 0.2 | – | –
41 | CC(C)(C)c1cc(CC(=O)C2c3cccc(O)c3C(=O)c3c(O)cccc32)cc(C(C)(C)C)c1O | – | > 100 | < 0.2 | – | –
42 | O=C1c2c(O)cccc2C(C(=O)Cc2ccc(OCc3ccccc3)c(OCc3ccccc3)c2)c2cccc(O)c21 | – | 15 | < 0.2 | 34 | –
43 | O=C1c2c(O)cccc2C(=Cc2cc(O)c(O)c(O)c2)c2cccc(O)c21 | 0.4 | > 100 | – | – | Deoxyribose degradation [8]: 6.03 uM of MDA mM-1
44 | O=C1c2c(O)cccc2C(=CCCc2ccccc2)c2cccc(O)c21 | – | < 1 | < 0.15 | – | –
